Calls of active or inactive are those of the source.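 How the source made its calls: active means current rise at least 3 SD above the untreated control mean in each of two repeat wells; inactive means the rest.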
The molecules below were run against Potassium voltage-gated channel subfamily KQT member 1 (Homo sapiens) (UniProt P51787) (assay: KCNQ1 activators by electrophysiology – IonWorks patch clamp, KCNQ1-CHO cells, orthogonal assay for KCNQ1 potentiator project, confirmation (AID 493184)). Details: automated patch clamp current, at 10 µM.
Chain of Potassium voltage-gated channel subfamily KQT member 1 (Homo sapiens) (P51787 whole entry, looked up): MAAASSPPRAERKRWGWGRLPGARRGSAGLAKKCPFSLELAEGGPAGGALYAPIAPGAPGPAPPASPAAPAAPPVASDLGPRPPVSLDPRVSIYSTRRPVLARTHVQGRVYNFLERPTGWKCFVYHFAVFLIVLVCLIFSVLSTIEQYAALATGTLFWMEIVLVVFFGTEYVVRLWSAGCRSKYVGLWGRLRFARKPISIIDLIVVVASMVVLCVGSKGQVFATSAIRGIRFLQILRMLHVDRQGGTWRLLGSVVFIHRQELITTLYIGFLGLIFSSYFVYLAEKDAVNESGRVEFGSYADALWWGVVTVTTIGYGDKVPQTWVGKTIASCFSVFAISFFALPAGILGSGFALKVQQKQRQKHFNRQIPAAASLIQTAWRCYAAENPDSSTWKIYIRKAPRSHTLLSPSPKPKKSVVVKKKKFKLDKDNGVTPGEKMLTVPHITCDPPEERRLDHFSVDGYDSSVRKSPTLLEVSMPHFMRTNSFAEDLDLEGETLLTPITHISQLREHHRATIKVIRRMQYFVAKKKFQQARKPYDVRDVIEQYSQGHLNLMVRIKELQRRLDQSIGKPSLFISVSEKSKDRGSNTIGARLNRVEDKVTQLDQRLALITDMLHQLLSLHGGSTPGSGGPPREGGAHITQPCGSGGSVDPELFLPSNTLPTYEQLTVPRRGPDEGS
Procedure, shortened: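 Probe or stimulus: depolarizing pulse to +40 mV from -90 mV; Material: CHO cells carrying KCNQ1; Compound: one dose, 10 µM final; Signal: automated voltage clamp, amphotericin B perforated patch; Read-out basis: percent current increase versus pre-compound level; Buffer or medium: pH 7.4 external bath; Replication: duplicates.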

outcome, inactive:
O=C(ONC1=NCCCCC1)c1ccc(Cl)cc1, Cc1ccc(/C=C/C(=O)C2C(=O)c3ccccc3C2=O)cc1, COc1cccc2sc(NNC(=O)C3COc4ccccc4O3)nc12 (stereo not given), O=S(=O)(CC(CN1CCCC1)N1CCCC1)c1ccc2ccccc2c1 (stereo not given), Cc1nc(NCCc2cnc[nH]2)c2oc3ccccc3c2n1, C/C(=N\NC(=S)Nc1cccc(C)c1)c1ccco1, C#CC1(NC(=O)NCCCC)CCCCC1, CC(C)(C)C1(O)CC(C(F)(F)F)=NN1C(=O)Cc1ccc([N+](=O)[O-])cc1 (stereo not given), CN(C)CC(CCCCC(CN(C)C)C(=O)c1ccccc1)C(=O)c1ccccc1 (stereo not given), Cn1ccnc1C(OC(=O)c1ccc(Cl)cc1)C(F)(F)F (stereo not given), COC(=O)C1=NN(C(=O)c2ccc(Cl)cc2)C(O)(c2ccccc2)C1 (stereo not given), C=CCn1c(O)c(N=NC(=S)Nc2cccc(OC)c2)c2ccccc21, Cc1ccc(C)c(N2CCN(C(=O)CCS(=O)(=O)c3ccc4c(c3)NC(=O)CO4)CC2)c1, COC(=O)CSc1nc(N)c2c3c(sc2n1)C(c1ccccc1)SC(c1ccccc1)C3 (stereo not given), CC(=O)c1c(C)[nH]c(C(=O)Nc2cccc(C(F)(F)F)c2)c1C, O=C(Nc1ccc2[nH]c(=S)sc2c1)Nc1ccccc1F, Cc1noc(C)c1CSc1ncnc2sc(C)c(C)c12, Cc1ccc2nc(SCC(=O)N3CCN(C(=O)c4ccco4)CC3)[nH]c2c1, Cc1ccc2sc(N(CCCN(C)C)C(=O)CCS(=O)(=O)c3ccccc3)nc2c1C, Cc1sc(-n2c(C)cc(/C=C3\SC(=S)NC3=O)c2C)c(C#N)c1C, CCOC(=O)C(=Cc1cc(=O)c(OC)co1)C(=O)OCC, CC(=O)OC1OCCOC1NC(=S)Nc1ccc(C)cc1 (stereo not given), C=CCn1c(=S)[nH]c2sc3c(c2c1=O)CCCC3, CCC1CCC2(CC1)NNC(=S)NN2, CCOC(=O)c1oc2c(CN3CCCCC3C)c(O)ccc2c(=O)c1-c1ccc(OC)c(OC)c1 (stereo not given), Cc1cccc(-c2nnc(NC(=O)c3ccc(Cl)cc3)o2)c1, Oc1c(N=NC(=S)Nc2ccccc2F)c2ccccc2n1Cc1ccc(F)cc1, CCCn1c(N)c(C(=O)CSc2nc(C)nc3sc(C)c(C)c23)c(=O)[nH]c1=O, O=C(NC(=S)Nc1ccccc1Br)c1ccco1, CCOc1ccc(NC(=S)NC(=O)c2ccco2)cc1, Cc1ccc2nc(NC(=S)NC(=O)c3ccco3)sc2c1, COc1cccc(OC)c1C(=O)Nc1cccc(-c2ccc3nncn3n2)c1, C=C(C)CNC(=O)c1ccc(OC2CCN(C(=O)COC)CC2)cc1, CCOc1ccc(-n2cc(-c3ccccc3)c3c(=S)nc[nH]c32)cc1, CCc1ccc(NC(=O)C(=O)NNC(=O)COc2cccc(OC)c2)cc1, COC(=O)c1ccc(COC(=O)c2ccccc2OC)cc1, CC(NC(=O)CS(=O)(=O)c1ccccc1)c1ccccc1 (stereo not given), Fc1cccc2sc(Nc3nnc(-c4ccco4)o3)nc12, O=c1c2ccccc2nc(-c2cccc(Cl)c2)n1O, COc1ccc(N=Nc2ccc(O)c3ncccc23)cc1

Source: PubChem BioAssay
